ChEMBL document CHEMBL1122226, “6-Aryl-4,5-dihydro-3(2H)-pyridazinones. A new class of compounds with platelet aggregation inhibiting and hypotensive activities” (J Med Chem, 1983)
In brackets after ≈: the same amount, converted by molar mass.

Legend:
[1] = In vitro inhibition of collagen induced aggregation of human plateles and the ratio of ED33 to EC50 was reported; assay type: functional
Outline: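 Ratio of oral ED33 (male Sprague-Dawley rats, 3 per dose, blood taken 1 h post-dose, collagen-triggered aggregation) to in vitro EC50 (human citrated platelet-rich plasma, 10 min room-temperature preincubation in 1% Me2SO, collagen 0.02 mg/mL final, regression-derived).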

[2] = system: Rattus norvegicus; experiment: Activity relative to dihydralazine for in vitro hypotensive activity in anesthetized rats; assay type: functional; settings: in the assay text read “in vivo” for “in vitro”
Outline: (§1)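 Male Sprague-Dawley rats, 230-280 g, urethane-anesthetized (ip); carotid arterial pressure recorded continuously by pressure transducer. Compounds given ip at 2 mL/kg. ED20, dose lowering mean carotid pressure by 20%, from log dose–effect regression; dihydralazine as reference.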

[3] = organism: Homo sapiens; experiment: Relative activity (compared to acetylsalicylic acid) for in vitro inhibition of collagen-induced human platelet aggregation; assay type: functional
[4] = organism: Homo sapiens; experiment: In vitro inhibition of ADP-induced human platelet aggregation; assay type: functional; settings: Homo sapiens; read-out: EC50
Outline: (§2)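 Human venous blood citrated with 10% v/v sodium citrate (3.8%); platelet-rich plasma spun at 300g, 10 min, 4 °C, used within 2 h. Compound in Me2SO (1% final) preincubated 10 min at room temperature; aggregation triggered by collagen 0.02 mg/mL final or ADP 0.85 μg/mL final; maximum rate read in Born aggregometer. EC50 from log dose–effect regression with 95% confidence limits.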

[5] = system: Rattus norvegicus; experiment: In vitro hypotensive activity in anesthetized rats after intraperitoneal administration.; assay type: functional; settings: ip, in the assay text read “In vivo” for “In vitro”; outline: as §1
[6] = system: Rattus norvegicus; experiment: Ex vivo inhibition of collagen-induced rat platelet aggregation after peroral administration; assay type: functional; settings: po
Outline: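 Male Sprague-Dawley rats, 200-250 g, dosed orally, three rats per dose. Blood drawn by heart puncture under ether 1 h post-dose; platelet-rich plasma prepared by centrifugation; aggregation induced with collagen 0.02 mg/mL final, maximum rate read in Born aggregometer.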

[7] = organism: Rattus norvegicus; experiment: Relative activity in rats based on acetylsalicylic acid; assay type: functional
[8] = organism: Homo sapiens; experiment: In vitro inhibition of collagen-induced human platelet aggregation.; assay type: functional, organism-based; outline: as §2
[9] = system: Rattus norvegicus; experiment: In vivo hypotensive activity in anesthetized rats after intravenous administration.

| Compound | Ratio [1] | Relative activity [2] | Relative activity [3] | EC50 [4] | ED20 [5] | ED33 [6] | Relative activity [7] | EC50 ([8]; Homo sapiens, read-out: EC50) | EC50 [8] | ED20 [9] |
| --- | --- | --- | --- | --- | --- | --- | --- | --- | --- | --- |
| CC1CC(=O)NN=C1c1ccc(NC(=O)C(C)(C)CCl)cc1 (centres undefined) | 10.6 | 0.55 | 1051 | 0.28 µg/mL (≈ 0.87 µM) | 0.61 mg/kg | 5 mg/kg | 46.6 |  |  |  |
| CC(=O)Nc1ccc(C2=NNC(=O)CC2)cc1 |  | 1.69 | 453 | 1 µg/mL (≈ 4.32 µM) | 0.2 mg/kg |  |  | 1.09 µg/mL (≈ 4.71 µM) |  |  |
| CC1CC(=O)NN=C1c1ccc(NC(=O)C(C)(C)CBr)cc1 (centres undefined) | 8 | 0.99 | 1123 | 0.5 µg/mL (≈ 1.37 µM) | 0.34 mg/kg | 3.5 mg/kg | 66.6 |  |  |  |
| CC(=O)Nc1ccc(C2=NN(C)C(=O)CC2)cc1 |  | 0.34 | <11 | > 46.4 µg/mL | 1 mg/kg |  |  | > 46.4 µg/mL |  |  |
| COc1ccc2c(c1)c(CC(=O)O)c(C)n2C(=O)c1ccc(Cl)cc1 [INDOMETHACIN] |  |  | 2.47 |  |  |  |  |  | 200 µg/mL (≈ 559 µM) |  |
| CCCCC[C@H](O)/C=C/[C@@H]1[C@H]2C/C(=C/CCCC(=O)O)O[C@H]2C[C@H]1O [EPOPROSTENOL] |  |  | 299394 | 0.0174 µg/mL (≈ 0.0494 µM) |  |  |  | 0.00165 µg/mL (≈ 0.00468 µM) |  | 0.00067 mg/kg |
| O=CNc1ccc(C2=NNC(=O)CC2)cc1 |  | 1.06 | 94 | 3.74 µg/mL (≈ 17.2 µM) | 0.32 mg/kg |  |  | 5.27 µg/mL (≈ 24.3 µM) |  |  |
| Nc1cccc(C2=NNC(=O)CC2)c1 |  | <0.34 | <11 | > 46.4 µg/mL | > 1 mg/kg |  |  | > 46.4 µg/mL |  |  |
| CC(Cl)C(=O)Nc1ccc(C2=NNC(=O)CC2C)cc1 (centres undefined) [AMIPIZONE] | 20.3 | 41.7 | 15936 | 0.099 µg/mL (≈ 0.337 µM) | 0.0081 mg/kg | 0.63 mg/kg | 370 |  |  |  |
| CCN(CC)CC(=O)Nc1ccc(C2=NNC(=O)CC2)cc1.Cl |  | <0.34 | ~49 | ~10 µg/mL | > 1 mg/kg |  |  | ~10 µg/mL |  |  |
| CCCC(=O)Nc1ccc(C2=NNC(=O)CC2)cc1 |  | 0.74 | 341 | 1.44 µg/mL (≈ 5.55 µM) | 0.46 mg/kg |  |  | 1.45 µg/mL (≈ 5.59 µM) |  |  |
| CN1N=C(c2ccc(N)cc2)CCC1=O |  | <0.34 | <11 | > 46.4 µg/mL | > 1 mg/kg |  |  | > 46.4 µg/mL |  |  |
| CCC(C)NCC(=O)Nc1ccc(C2=NNC(=O)CC2)cc1.Cl (centres undefined) |  | <0.34 | ~23 | ~21.5 µg/mL | > 1 mg/kg |  |  | ~21.5 µg/mL |  |  |
| CCC(Br)C(=O)Nc1ccc(C2=NNC(=O)CC2C)cc1 (centres undefined) | 9.6 | 0.23 |  | 0.052 µg/mL (≈ 0.148 µM) | 1.49 mg/kg | 2.58 mg/kg | 90.3 |  |  |  |
| O=C1CCC(c2ccc(NC(=O)CCCCl)cc2)=NN1 |  | <0.34 | <11 | > 46.4 µg/mL | > 1 mg/kg |  |  | > 46.4 µg/mL |  |  |
| CN1N=C(c2ccc(NC(=O)CCl)cc2)CCC1=O |  | <0.34 | <11 | > 46.4 µg/mL | > 1 mg/kg |  |  | > 46.4 µg/mL |  |  |
| CCCNCC(=O)Nc1ccc(C2=NNC(=O)CC2)cc1.Cl |  | <0.34 | ~49 | ~46.4 µg/mL | > 1 mg/kg |  |  | ~10 µg/mL |  |  |
| CC(Br)C(=O)Nc1ccc(C2=NNC(=O)CC2C)cc1 (centres undefined) | 14.1 | 0.85 |  | 0.26 µg/mL (≈ 0.769 µM) | 0.4 mg/kg | 8.18 mg/kg | 28.5 |  |  |  |
| CC(=O)Oc1ccccc1C(=O)O [ASPIRIN] | 0.47 | 1 | 1 |  |  | 233 mg/kg |  |  | 494 µg/mL (≈ 2740 µM) |  |
| CC(=O)Nc1ccc(C2=NNC(=O)C(C)C2)cc1 (centres undefined) |  | <0.34 | 11 | 46.4 µg/mL (≈ 189 µM) | > 1 mg/kg |  |  | 46.4 µg/mL (≈ 189 µM) |  |  |
| CCC(Cl)C(=O)Nc1ccc(C2=NNC(=O)CC2C)cc1 (centres undefined) | 9.6 | 0.52 | 7159 | 0.035 µg/mL (≈ 0.114 µM) | 0.65 mg/kg | 0.66 mg/kg | 353 | 0.069 µg/mL (≈ 0.224 µM) |  |  |
| CC1CC(=O)NN=C1c1ccc(NC(=O)CCCl)cc1 (centres undefined) | 158 | 7.68 | 1647 | 0.16 µg/mL (≈ 0.545 µM) | 0.044 mg/kg | 47.5 mg/kg | 4.9 |  |  |  |
